Measurements published in ChEMBL document CHEMBL3860088, “Design, synthesis, and evaluation of novel porcupine inhibitors featuring a fused 3-ring system based on the 'reversed' amide scaffold” (Bioorg Med Chem, 2016).
Calls of active or inactive are those of the source. The rule behind the calls is not given here.

Tests used:
[1] = target: T1, Protein-serine O-palmitoleoyltransferase porcupine (Homo sapiens) (UniProt Q9H237); experiment: Inhibition of porcupine in HEK293T cells transfected with pLibin-WNT3A plasmid assessed as reduction in Wnt3A secretion into cell culture medium at 0.1 uM after 48 hrs by Western blot method; format: cell-based; settings: HEK-293T
T1 sequence (whole entry): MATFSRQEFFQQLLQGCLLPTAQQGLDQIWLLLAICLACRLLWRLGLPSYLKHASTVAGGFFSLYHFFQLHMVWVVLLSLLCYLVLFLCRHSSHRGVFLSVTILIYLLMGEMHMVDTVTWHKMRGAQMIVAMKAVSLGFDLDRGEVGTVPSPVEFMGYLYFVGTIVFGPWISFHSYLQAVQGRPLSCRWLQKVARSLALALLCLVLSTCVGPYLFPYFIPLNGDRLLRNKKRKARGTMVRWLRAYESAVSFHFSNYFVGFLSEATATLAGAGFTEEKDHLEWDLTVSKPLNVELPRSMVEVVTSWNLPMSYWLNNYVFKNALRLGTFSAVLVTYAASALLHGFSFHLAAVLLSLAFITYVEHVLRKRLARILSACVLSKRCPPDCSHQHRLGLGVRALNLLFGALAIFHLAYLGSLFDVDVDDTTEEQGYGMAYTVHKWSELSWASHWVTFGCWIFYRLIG
In short: (§1)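 Cells were HEK293T transfected with pLinbin-Wnt3A plasmid or vehicle control, then exposed to compound (0.1 µM) or left untreated. After 48 h, Western blot was run on both the cell lysate and the culture medium to follow Wnt3A.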

[2] = target: T2, Protein-serine O-palmitoleoyltransferase porcupine (Mus musculus, UniProt Q9JJJ7); experiment: Inhibition of porcupine in mouse L Wnt3A cells co-cultured with HEK293 cells after 48 hrs by Super-top flash reporter gene assay; format: cell-based
T2 sequence (Q9JJJ7 whole entry): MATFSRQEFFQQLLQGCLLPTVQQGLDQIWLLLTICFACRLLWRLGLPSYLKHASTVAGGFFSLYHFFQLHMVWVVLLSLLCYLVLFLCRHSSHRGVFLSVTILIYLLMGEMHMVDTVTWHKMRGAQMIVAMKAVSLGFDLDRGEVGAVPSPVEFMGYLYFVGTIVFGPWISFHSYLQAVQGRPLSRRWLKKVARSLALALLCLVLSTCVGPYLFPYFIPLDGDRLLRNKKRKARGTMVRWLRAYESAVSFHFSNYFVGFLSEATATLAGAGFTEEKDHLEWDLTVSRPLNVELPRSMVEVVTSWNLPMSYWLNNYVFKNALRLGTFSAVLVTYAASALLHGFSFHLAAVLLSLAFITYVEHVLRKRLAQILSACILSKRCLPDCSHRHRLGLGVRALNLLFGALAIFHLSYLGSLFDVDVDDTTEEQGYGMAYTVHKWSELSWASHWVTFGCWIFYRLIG
In short: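 Readout was luminescence inhibition in a co-culture of Wnt-producing LWnt3A cells with Wnt-responding HEK293 cells. Values are geometric means of at least two runs ± SEM, with a reference inhibitor run as a standard in every assay.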

[3] = Solubility of the compound in FaSSIF at pH 6.5 at 4 mg/ml by LC-MS/MS analysis; format: physicochemical
In short: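 HCl salt suspended at 4 mg/mL in FaSSIF (pH 6.5), shaken 1 h, then equilibrated overnight at room temperature. After centrifugation, supernatant concentration was measured by LC-MS/MS.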

CYP3A4 = CYP3A4 (Homo sapiens, UniProt P08684); experiment: Inhibition of CYP3A4 in human liver microsomes at 10 uM using midazolam as substrate preincubated for 10 mins followed by NADPH addition measured after 10 mins by LC-MS/MS analysis; format: ADME; settings: probe midazolam
[4] = Effect on Wnt3A level in HEK293T cells transfected with pLibin-WNT3A plasmid at 0.1 uM after 48 hrs by Western blot method; format: ADME, cell-based; settings: human, hek-293t; in short: as §1
[5] = Chemical stability in simulated gastric fluid assessed as remaining compound levels at 200 uM at 40 degC after 24 hrs by HPLC method; format: ADME; settings: read-out: Stability
In short: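 Test compound held at 200 µM in simulated gastric fluid, 40 °C for 24 h; remaining compound then assessed.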

[6] = Metabolic stability in rat plasma assessed as remaining compound levels at 1 uM after 8 hrs by LC-MS/MS analysis; format: ADME, cell-free; settings: read-out: Stability
[7] = Intrinsic clearance in human liver microsomes at 1 uM preincubated for 10 mins followed by NADPH addition measured for 30 to 60 mins by LC-MS/MS analysis; format: ADME; settings: read-out: CLH
[8] = Intrinsic clearance in rat liver microsomes at 1 uM preincubated for 10 mins followed by NADPH addition measured for 30 to 60 mins by LC-MS/MS analysis; format: ADME; settings: read-out: CLH
[9] = Intrinsic clearance in mouse liver microsomes at 1 uM preincubated for 10 mins followed by NADPH addition measured for 30 to 60 mins by LC-MS/MS analysis; format: ADME; settings: read-out: CLH
[10] = Half life in human liver microsomes at 1 uM preincubated for 10 mins followed by NADPH addition measured for 30 to 60 mins by LC-MS/MS analysis; format: ADME
[11] = Half life in rat liver microsomes at 1 uM preincubated for 10 mins followed by NADPH addition measured for 30 to 60 mins by LC-MS/MS analysis; format: ADME
[12] = Half life in mouse liver microsomes at 1 uM preincubated for 10 mins followed by NADPH addition measured for 30 to 60 mins by LC-MS/MS analysis; format: ADME
CYP2C9 = CYP2C9 (Homo sapiens, UniProt P11712); experiment: Inhibition of CYP2C9 in human liver microsomes at 10 uM preincubated for 10 mins followed by NADPH addition measured after 10 mins by LC-MS/MS analysis; format: ADME
CYP2D6 = CYP2D6 (Homo sapiens, UniProt P10635); experiment: Inhibition of CYP2D6 in human liver microsomes at 10 uM using dextromethorphan as substrate preincubated for 10 mins followed by NADPH addition measured after 10 mins by LC-MS/MS analysis; format: ADME; settings: probe dextromethorphan
CYP1A2 = target: T3, CYP1A2 (Homo sapiens, UniProt P05177); experiment: Inhibition of CYP1A2 in human liver microsomes at 10 uM preincubated for 10 mins followed by NADPH addition measured after 10 mins by LC-MS/MS analysis; format: ADME
T3 sequence (P05177 whole entry): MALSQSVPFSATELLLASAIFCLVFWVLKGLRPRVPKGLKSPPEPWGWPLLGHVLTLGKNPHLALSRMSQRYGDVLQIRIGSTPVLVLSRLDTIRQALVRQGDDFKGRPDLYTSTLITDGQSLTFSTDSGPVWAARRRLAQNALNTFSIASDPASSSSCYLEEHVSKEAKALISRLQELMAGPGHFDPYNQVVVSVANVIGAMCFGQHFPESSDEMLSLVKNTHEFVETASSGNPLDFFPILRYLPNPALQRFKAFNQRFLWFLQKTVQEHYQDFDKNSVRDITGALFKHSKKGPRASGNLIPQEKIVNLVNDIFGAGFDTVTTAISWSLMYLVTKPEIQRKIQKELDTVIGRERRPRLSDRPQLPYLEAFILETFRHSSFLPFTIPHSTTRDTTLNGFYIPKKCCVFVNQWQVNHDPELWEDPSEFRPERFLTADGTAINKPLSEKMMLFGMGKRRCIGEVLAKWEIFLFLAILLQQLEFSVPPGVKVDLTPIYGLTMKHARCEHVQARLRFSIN

CYP2C19 = CYP2C19 (Homo sapiens, UniProt P33261); experiment: Inhibition of CYP2C19 in human liver microsomes at 10 uM preincubated for 10 mins followed by NADPH addition measured after 10 mins by LC-MS/MS analysis; format: ADME
CYP2C19, sequence (P33261 whole entry): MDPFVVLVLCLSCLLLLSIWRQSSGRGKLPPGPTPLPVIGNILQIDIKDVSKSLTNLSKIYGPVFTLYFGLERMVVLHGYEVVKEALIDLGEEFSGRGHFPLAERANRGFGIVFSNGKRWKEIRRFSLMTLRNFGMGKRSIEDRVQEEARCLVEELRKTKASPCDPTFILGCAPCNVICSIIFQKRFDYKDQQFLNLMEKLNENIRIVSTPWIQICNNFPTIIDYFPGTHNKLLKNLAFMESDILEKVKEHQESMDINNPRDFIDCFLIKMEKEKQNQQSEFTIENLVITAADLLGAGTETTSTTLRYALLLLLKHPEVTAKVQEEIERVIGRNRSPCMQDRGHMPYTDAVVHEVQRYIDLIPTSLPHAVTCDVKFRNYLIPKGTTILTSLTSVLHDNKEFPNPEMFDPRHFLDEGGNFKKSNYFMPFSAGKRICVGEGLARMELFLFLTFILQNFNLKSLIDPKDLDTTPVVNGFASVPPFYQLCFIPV

CYP2C9, sequence (P11712 whole entry): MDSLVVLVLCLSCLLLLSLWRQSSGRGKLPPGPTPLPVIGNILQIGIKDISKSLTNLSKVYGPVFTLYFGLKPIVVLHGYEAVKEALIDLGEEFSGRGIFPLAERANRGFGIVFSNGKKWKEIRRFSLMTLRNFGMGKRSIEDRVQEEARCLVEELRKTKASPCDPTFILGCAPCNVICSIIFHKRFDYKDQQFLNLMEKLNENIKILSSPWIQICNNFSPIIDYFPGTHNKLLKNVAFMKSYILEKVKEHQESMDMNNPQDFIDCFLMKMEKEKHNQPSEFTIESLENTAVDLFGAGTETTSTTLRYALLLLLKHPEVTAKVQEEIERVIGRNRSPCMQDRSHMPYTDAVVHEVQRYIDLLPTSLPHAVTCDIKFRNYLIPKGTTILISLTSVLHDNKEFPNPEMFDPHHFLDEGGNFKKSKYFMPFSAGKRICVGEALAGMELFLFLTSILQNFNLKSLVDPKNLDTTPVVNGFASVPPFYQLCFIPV
CYP3A4, sequence (P08684 whole entry): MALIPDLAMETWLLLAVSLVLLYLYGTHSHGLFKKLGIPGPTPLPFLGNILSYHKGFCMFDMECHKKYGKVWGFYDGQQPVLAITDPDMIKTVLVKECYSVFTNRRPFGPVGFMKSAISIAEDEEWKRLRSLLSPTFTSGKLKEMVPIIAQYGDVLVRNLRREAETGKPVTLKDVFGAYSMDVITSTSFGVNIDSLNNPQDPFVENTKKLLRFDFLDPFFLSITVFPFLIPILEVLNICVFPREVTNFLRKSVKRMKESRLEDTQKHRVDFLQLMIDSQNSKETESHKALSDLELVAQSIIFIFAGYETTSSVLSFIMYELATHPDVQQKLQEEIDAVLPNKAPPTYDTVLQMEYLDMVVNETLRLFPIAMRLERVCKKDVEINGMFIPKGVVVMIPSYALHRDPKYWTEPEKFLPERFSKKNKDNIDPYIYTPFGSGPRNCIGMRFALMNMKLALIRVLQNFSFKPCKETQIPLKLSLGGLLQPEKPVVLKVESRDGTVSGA
CYP2D6, sequence (P10635 whole entry): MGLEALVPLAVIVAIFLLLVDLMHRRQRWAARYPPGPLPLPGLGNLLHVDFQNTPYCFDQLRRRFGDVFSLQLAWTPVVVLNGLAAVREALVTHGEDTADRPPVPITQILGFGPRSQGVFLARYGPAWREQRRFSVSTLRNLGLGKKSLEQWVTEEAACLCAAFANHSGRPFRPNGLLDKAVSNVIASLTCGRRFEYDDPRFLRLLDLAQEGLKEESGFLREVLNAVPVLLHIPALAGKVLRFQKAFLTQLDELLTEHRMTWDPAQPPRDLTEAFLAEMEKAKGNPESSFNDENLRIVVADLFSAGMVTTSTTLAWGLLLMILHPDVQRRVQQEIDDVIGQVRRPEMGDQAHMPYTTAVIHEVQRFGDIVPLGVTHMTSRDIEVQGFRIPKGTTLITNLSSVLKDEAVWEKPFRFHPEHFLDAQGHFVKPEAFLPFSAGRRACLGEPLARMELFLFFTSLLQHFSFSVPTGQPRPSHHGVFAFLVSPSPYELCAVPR

In the case of `Cc1cc(-c2ccc(CNC(=O)c3ccc4c(c3)[nH]c3ccccc34)cc2)ccn1` [listing 1 of 2 here], the inhibition [1] is reported as “Active”.

For `Cc1cc(-c2ncc(CNC(=O)c3ccc4c(c3)[nH]c3ccccc34)cc2F)ccn1` [listing 1 of 2 here], the inhibition [1] was “Active”.

Compound `O=C(NCc1ccc2c(c1)Cc1ccccc1-2)c1ccc(-c2cnccn2)cc1` has an IC50 [2] of over 1 µM.

`Cc1cn(-c2ccc(CNC(=O)c3ccc4c(c3)[nH]c3ccccc34)cc2)cn1` gave an IC50 [2] of 0.119 µM.

Work on `Cc1cc(-c2ccc(CNC(=O)c3ccc(-c4ccccc4)cc3)cc2)ccn1` yielded an IC50 [2] of 0.001 µM.

For `Cc1cc(-c2ccc(CNC(=O)c3ccc4c(c3)C(=O)c3ccccc3-4)cc2)ccn1`, the IC50 [2] was 0.085 µM.

With `Cc1cc(-c2ccc(CNC(=O)c3ccc4c(c3)oc3ccccc34)cc2)ccn1` the IC50 [2] was 0.0091 µM.

`Cc1cc(-c2ncc(CNC(=O)c3ccc4c(c3)C(F)(F)c3ccccc3-4)cc2F)ccn1` gave an IC50 [2] of 0.016 µM.

In the case of `Cn1nccc1-c1ccc(CNC(=O)c2ccc3c(c2)[nH]c2ccccc23)cc1`, the IC50 [2] is reported as 0.13 µM.

In the case of `O=C(NCc1ccc2cnccc2c1)c1ccc2c(c1)[nH]c1ccccc12`, the IC50 [2] is reported as 0.207 µM.

`O=C(NCc1ccc2c(c1)Cc1ccccc1-2)c1ccc(-c2ccccc2)cc1` showed an IC50 [2] of over 1 µM.

Compound `N#Cc1ccc2cc(CNC(=O)c3ccc4c(c3)[nH]c3ccccc34)ccc2c1` has an IC50 [2] of 0.013 µM.

`O=C(NCc1ccc(-n2ccnc2)cc1)c1ccc2c(c1)[nH]c1ccccc12` gave an IC50 [2] of 0.314 µM.

`Cc1cc(-c2ncc(CNC(=O)c3ccc4c(c3)C(=O)c3ccccc3-4)cc2F)ccn1` gave an IC50 [2] of 0.044 µM.

`Cc1cc(-c2ccc(CNC(=O)c3ccc4c(c3)Cc3ccccc3-4)cc2)ccn1` gave an IC50 [2] of 0.035 µM.

In the case of `Cc1cc(-c2ccc(CNC(=O)c3ccc4c5ccccc5n(C)c4c3)cc2)ccn1`, the IC50 [2] is reported as over 1 µM.

With `Cc1cc(-c2ncc(CNC(=O)c3ccc4c(c3)[nH]c3ccccc34)cc2F)ccn1.Cl` the solubility [3] was 1.24 µM.

Work on `Cc1cc(-c2ccc(CNC(=O)c3ccc4c(c3)[nH]c3ccccc34)nc2)ccn1` yielded an IC50 [2] of 0.018 µM.

For `Cc1cc(-c2ncc(CNC(=O)c3ccc4c(c3)[nH]c3ccccc34)cc2F)ccn1` [listing 2 of 2 here], the inhibition at 10 min, 10 µM (CYP3A4) was 69%, the IC50 [2] was 0.0005 µM and the Activity [4] was “Non-Toxic”. The remaining at 24 h, 200 µM [5] was 100%, the remaining at 8 h, 1 µM [6] was 100% and the CLint scaled at 1 µM [7] was 3.42 L/h/kg. The CLint scaled at 1 µM [8] was 1.44 L/h/kg, the CLint scaled at 1 µM [9] was 6.54 L/h/kg and the half-life at 1 µM [10] was 0.517 h. The half-life at 1 µM [11] was 1.33 h, the half-life at 1 µM [12] was 0.917 h and the inhibition at 10 min, 10 µM (CYP2C9) was 31%. The inhibition at 10 min, 10 µM (CYP2D6) was 37%, the inhibition at 10 min, 10 µM (CYP1A2) was 73% and the inhibition at 10 min, 10 µM (CYP2C19) was 59%.

`Cc1cc(-c2ncc(CNC(=O)c3ccc4c5ccccc5n(C)c4c3)cc2F)ccn1` showed an IC50 [2] of 0.175 µM.

For `O=C(NCc1ccc2c(c1)oc1ccccc12)c1ccc(-c2cnccn2)cc1`, the IC50 [2] was 0.701 µM.

For `Cc1cc(-c2ncc(CC(=O)Nc3ccc(-c4cnccn4)cn3)cc2C)ccn1` [WNT-974], the IC50 [2] was 0.0009 µM, the inhibition [1] was “Active” and the Activity [4] was “Non-Toxic”. It also gave a remaining at 24 h, 200 µM [5] of 66%, a remaining at 8 h, 1 µM [6] of 100% and a CLint scaled at 1 µM [7] of 0.12 L/h/kg. For the same compound, the CLint scaled at 1 µM [8] was 0.18 L/h/kg, the CLint scaled at 1 µM [9] was 1.32 L/h/kg and the half-life at 1 µM [10] was 9.35 h. It also gave a half-life at 1 µM [11] of 12.8 h and a half-life at 1 µM [12] of 4.62 h.

For `Cc1cc(-c2ncc(CNC(=O)c3ccc4c(c3)oc3ccccc34)cc2F)ccn1`, the IC50 [2] was 0.0031 µM.

With `O=C(NCc1ccc(-c2ccncc2)cc1)c1ccc2c(c1)[nH]c1ccccc12` the IC50 [2] was 0.018 µM.

In the case of `Cc1cc(-c2ccc(CNC(=O)c3ccc4c(c3)[nH]c3ccccc34)cc2)ccn1` [listing 2 of 2 here], the inhibition at 10 min, 10 µM (CYP3A4) is reported as 7%, the IC50 [2] is reported as 0.0075 µM and the Activity [4] is reported as “Non-Toxic”. It also gave a remaining at 24 h, 200 µM [5] of 100%, a remaining at 8 h, 1 µM [6] of 100% and a CLint scaled at 1 µM [7] of 3.54 L/h/kg. For the same compound, the CLint scaled at 1 µM [8] was 0.42 L/h/kg, the CLint scaled at 1 µM [9] was 8.46 L/h/kg and the half-life at 1 µM [10] was 0.5 h. It also gave a half-life at 1 µM [11] of 4.62 h, a half-life at 1 µM [12] of 0.717 h and an inhibition at 10 min, 10 µM (CYP2C9) of -22%. It also gave an inhibition at 10 min, 10 µM (CYP2D6) of 9%, an inhibition at 10 min, 10 µM (CYP1A2) of 64% and an inhibition at 10 min, 10 µM (CYP2C19) of 8%.

Compound `Cc1cc(-c2ncc(CNC(=O)c3ccc4c(c3)[nH]c3ccccc34)cc2C)ccn1` has an IC50 [2] of 0.01 µM.

Compound `Cc1cc(-c2ccc(CNC(=O)c3ccc4c(c3)C(F)(F)c3ccccc3-4)cc2)ccn1` has an IC50 [2] of 0.06 µM.

For `Cc1cc(-c2ncc(CNC(=O)c3ccc4c(c3)Cc3ccccc3-4)cc2F)ccn1`, the IC50 [2] was 0.0092 µM.

In the case of `Cc1cc(-c2ccc(CNC(=O)c3ccc4c(c3)[nH]c3ccccc34)cn2)ccn1`, the IC50 [2] is reported as 0.0062 µM.

Work on `Cc1cc(-c2ccc(CNC(=O)c3ccc4c(c3)[nH]c3ccccc34)cc2)ccn1.Cl` yielded a solubility [3] of 0.16 µM.
